Test results reported in ChEMBL document CHEMBL1143227, “Design, synthesis, and in vitro activity of peptidomimetic inhibitors of myeloid differentiation factor 88” (J Med Chem, 2008).
Calls of active or inactive are those of the source. No cut-off for these calls is given here.

What was measured:
HeLa [1] = assay: Inhibition of IL-1-alpha-induced NF-kappaB activation in human HeLa cells at 4 uM; format: functional
HeLa [2] = assay: Toxicity against human HeLa cells at 20 uM by MTT assay; format: cell-based
HeLa [3] = assay: Toxicity against human HeLa cells at 10 uM by MTT assay; format: cell-based
HeLa [4] = assay: Inhibition of IL-1-alpha-induced NF-kappaB activation in human HeLa cells at 8 uM; format: functional
HeLa [5] = assay: Inhibition of IL-1-alpha-induced NF-kappaB activation in human HeLa cells at 10 uM; format: functional
HeLa [6] = assay: Inhibition of IL-1-alpha-induced NF-kappaB activation in human HeLa cells at 20 uM; format: functional
HeLa [7] = assay: Toxicity against human HeLa cells at 4 uM by MTT assay; format: cell-based
HeLa [8] = assay: Toxicity against human HeLa cells at 8 uM by MTT assay; format: cell-based
Mus musculus = assay: Decrease in IL-1-beta-dependent IL6 production in mouse at 50 to 200 mg/kg; format: functional, organism-based
[9] = target: Myeloid differentiation primary response protein MyD88 (Homo sapiens) (UniProt Q99836); assay: Inhibition of MyD88 homodimerization by yeast two-hybrid assay
How it was run: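 Yeast AH109 is cotransformed with AD-MyD88 and BD-MyD88, grown overnight at 30 °C in SGd/-Leu/-Trp, then diluted 1/20 into SGd/-Ade/-His/-Leu/-Trp with compound at a final 100 µM in oxygen-sensor plates. Growth at 30 °C is read by fluorescence (ex 485/em 630 nm, bottom read) every 90 min for 25 readings. Signal is normalized to initial well fluorescence, and growth curves are described by seven curve parameters.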

HeLa [10] = assay: Inhibition of IL-1-alpha-induced NF-kappaB activation in human HeLa cells at 100 uM; format: functional
How it was run: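 HeLa cells are grown in EMEM with 2 mM glutamine, 1% nonessential amino acids, 7.5% FBS and pen/strep. They are seeded at 3 × 10⁵/well, left overnight, then switched to serum-free EMEM. Compound (DMSO, final 100 µM) is added for 6 h at 37 °C, then recombinant human IL-1 5 ng/mL for 30 min. Activated p65 in about 10 µg lysate protein is read by TransAM colorimetric ELISA (A450). % inhibition uses stimulated and unstimulated controls with and without compound.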

Sequence of Myeloid differentiation primary response protein MyD88 (Homo sapiens) (Q99836 whole entry): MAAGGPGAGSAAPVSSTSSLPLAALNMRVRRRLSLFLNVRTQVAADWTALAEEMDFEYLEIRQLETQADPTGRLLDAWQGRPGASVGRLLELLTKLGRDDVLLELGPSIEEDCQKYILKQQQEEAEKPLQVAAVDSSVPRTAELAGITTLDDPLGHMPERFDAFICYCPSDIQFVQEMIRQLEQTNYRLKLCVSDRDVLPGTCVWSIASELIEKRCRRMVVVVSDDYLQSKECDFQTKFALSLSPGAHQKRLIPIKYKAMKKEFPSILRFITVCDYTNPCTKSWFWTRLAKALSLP

| SMILES | Activity [9] | inhibition at 100 µM (HeLa [10]) | other results |
| --- | --- | --- | --- |
| CC(C)(C)c1ccc(S(=O)(=O)/C=C/C#N)cc1 [BAY-11-7085] | – | – | inhibition at 4 µM (HeLa [1]): 0%; Activity (HeLa [2]): 41%; Activity (HeLa [3]): 4%; inhibition at 8 µM (HeLa [4]): 35%; inhibition at 10 µM (HeLa [5]): 44%; inhibition at 20 µM (HeLa [6]): 65%; Activity (HeLa [7]): 0%; Activity (HeLa [8]): 0% |
| Cc1cnc(C(=O)Nc2ccc(C(=O)NCCC(=O)N3CCC[C@]34C[C@H]3SCC[C@H](C(N)=O)N3C4=O)cc2)cn1 | Active | 23% | – |
| N=C(N)NCCCCNC(=O)c1ccc2cc(NC(=O)CN3C(=O)[C@@H]4C[C@@H](O)CN4C(=O)c4ccccc43)ccc2c1 | Active | 24% | – |
| CC(C)[C@H](NC(=O)CCc1ccccc1)C(=O)N1CCCC1 | – | 31% | – |

Now from value to compound, other results behind:

| Activity [9] | SMILES | inhibition at 100 µM (HeLa [10]) | other results |
| --- | --- | --- | --- |
| Active | NC(=O)[C@H]1CCS[C@@H]2C[C@]3(CCCN3C(=O)Cc3ccc(NC(=O)COc4ccc(Cl)cc4Cl)cc3)C(=O)N12 | 26% | Activity (Mus musculus): Active |
| Active | NC(=O)CN1CCC[C@]2(CCCN2C(=O)CCNC(=O)c2ccc(NC(=O)Cc3cccc4ccccc34)cc2)C1=O | 18% | – |
| Active | NC(=O)[C@H]1CCS[C@@H]2C[C@]3(CCCN3C(=O)c3nc(NC(=O)COc4ccc(Cl)cc4)n[nH]3)C(=O)N12 | 17% | – |
